Converted amounts (≈) assume the structure as drawn.
Tests used:
E6SM [1] = assay: Tested for the minimum inhibitory concentration required to reduce herpes simplex virus type 2 (HSV-2) strain G induced cytopathogenicity by 50%.; format: functional; settings: Homo sapiens
Outline: (§1)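 Inhibition of virus-induced cytopathogenicity in human embryonic skin-muscle (E6SM) fibroblasts seeded in 96-well trays. Viruses were HSV-1 (KOS, F, McIntyre), TK- HSV-1 B2006, TK-/TK+ HSV-1 clinical isolate VMW-1837 and HSV-2 (G, 196, Lyons). […] MCC is the lowest concentration giving microscopically detectable alteration of normal cell morphology; highest concentration tested was 400 µg/mL.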

E6SM [2] = assay: Tested for the minimum inhibitory concentration required to reduce vesicular stomatitis virus(VSV) induced cytopathogenicity by 50%; format: functional; settings: Homo sapiens
E6SM [3] = assay: Tested for the minimum inhibitory concentration required to reduce herpes simplex virus type 1 (HSV-1) strain KOS induced cytopathogenicity by 50%.; format: functional; settings: Homo sapiens; outline: as §1
E6SM [4] = assay: Tested for the minimum cytotoxic concentration required to cause a microscopically detectable alteration of normal cell morphology in human embryonic skin muscle (E6SM) fibroblast cell cultures.; format: functional; outline: as §1
E6SM [5] = assay: Tested for the minimum inhibitory concentration required to reduce thymidine kinase deficient herpes simplex virus type 1 (TK- HSV-1) strain B2006 induced cytopathogenicity by 50%.; format: functional; settings: Homo sapiens; outline: as §1
E6SM [6] = assay: Tested for the minimum inhibitory concentration required to reduce herpes simplex virus type 1 (TK- / TK+ HSV-1) strain VMW-1837 induced cytopathogenicity by 50%.; format: functional; settings: Homo sapiens; outline: as §1
E6SM [7] = assay: Tested for the minimum inhibitory concentration required to reduce herpes simplex virus type 2 (HSV-2) strain Lyons induced cytopathogenicity by 50%.; format: functional; settings: Homo sapiens; outline: as §1
E6SM [8] = assay: Tested for the minimum inhibitory concentration required to reduce herpes simplex virus type 1 (HSV-1) strain F induced cytopathogenicity by 50%.; format: functional; settings: Homo sapiens; outline: as §1
E6SM [9] = assay: Tested for the minimum inhibitory concentration required to reduce vaccinia virus(VV) induced cytopathogenicity by 50%.; format: functional; settings: Homo sapiens
E6SM [10] = assay: Tested for the minimum inhibitory concentration required to reduce herpes simplex virus type 2 (HSV-2) strain 196 induced cytopathogenicity by 50%.; format: functional; settings: Homo sapiens; outline: as §1
E6SM [11] = assay: Tested for the minimum inhibitory concentration required to reduce herpes simplex virus type 1 (HSV-1) strain McIntyre induced cytopathogenicity by 50%.; format: functional; settings: Homo sapiens; outline: as §1
HEL [12] = assay: Tested for the inhibitory concentration required to reduce TK+ Varicella-Zoster virus (TK+ VZV) strain YS plaque formation by 50%; format: functional, cell-based; settings: Homo sapiens
HEL [13] = assay: Tested for the inhibitory concentration required to reduce cytomegalovirus (CMV) strain Davis plaque formation by 50%.; format: functional, cell-based; settings: Homo sapiens
Outline: (§2)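 Virus plaque formation assay in human embryonic lung (HEL) cells seeded in 96-well trays. Targets were TK+ VZV (Oka, YS), TK- VZV (07/1, YS/R) and CMV (AD169, Davis). Value is the concentration that reduces plaque number by 50%. Cytotoxicity in HEL cells was taken as the concentration that reduces cell growth by 50%.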

E6SM [14] = assay: Tested for the minimum inhibitory concentration required to reduce thymidine kinase deficient herpes simplex virus type 1 (TK- / TK+ HSV-1) strain VMW-1837 induced cytopathogenicity by 50%.; format: functional; settings: Homo sapiens; outline: as §1
HEL [15] = assay: Tested for the inhibitory concentration required to reduce thymidine kinase plus Varicella-Zoster virus (TKplus VZV) strain OKA plaque formation by 50%.; format: functional, cell-based; settings: Homo sapiens; outline: as §2
HEL [16] = assay: Tested for the inhibitory concentration required to reduce thymidine kinase deficient Varicella-Zoster virus (TK- VZV) strain 07/1 plaque formation by 50%.; format: functional, cell-based; settings: Homo sapiens
HEL [17] = assay: Tested for the inhibitory concentration required to reduce cytomegalovirus (CMV) strain AD-169 plaque formation by 50%.; format: functional, cell-based; settings: Homo sapiens; outline: as §2
HEL [18] = assay: Tested for the inhibitory concentration required to reduce thymidine kinase deficient Varicella-Zoster virus (TK- VZV) strain YS/R plaque formation by 50%.; format: functional, cell-based; settings: Homo sapiens
HEL [19] = assay: Tested for the cytotoxic concentration, required to reduce cell growth by 50% in human embryonic lung (HEL) cells.; format: functional; outline: as §2
HEL [20] = assay: Tested for the inhibitory concentration required to reduce TK+ Varicella-Zoster virus (TK+ VZV) strain OKA plaque formation by 50%.; format: functional, cell-based; settings: Homo sapiens
E6SM [21] = assay: Tested for the minimum inhibitory concentration required to reduce herpes simplex virus type 1 (TK+ / TK- HSV-1) strain VMW-1837 induced cytopathogenicity by 50%.; format: functional; settings: Homo sapiens; outline: as §1
HEL [22] = assay: Tested for the inhibitory concentration required to reduce thymidine kinase deficient Varicella-Zoster virus (TK-VZV) strain YS/R plaque formation by 50%; format: functional, cell-based; settings: Homo sapiens; outline: as §2
HEL [23] = assay: Tested for the cytotoxic concentration, required to reduce cell growth by 50% in human embryonic lung (HEL) cells; format: functional; outline: as §2
HEL [24] = assay: Tested for the inhibitory concentration required to reduce cytomegalovirus (CMV) strain AD-169 plaque formation by 50%; format: functional, cell-based; settings: Homo sapiens; outline: as §2
E6SM [25] = assay: Tested for the minimum inhibitory concentration required to reduce herpes simplex virus type 1 (TK/ TK+HSV-1) strain VMW-1837 induced cytopathogenicity by 50%; format: functional; settings: Homo sapiens; outline: as §1
HEL [26] = assay: Tested for the inhibitory concentration required to reduce TK+ Varicella-Zoster virus (TK+VZV) strain OKA plaque formation by 50%; format: functional, cell-based; settings: Homo sapiens; outline: as §2
HEL [27] = assay: Tested for the inhibitory concentration required to reduce cytomegalovirus (CMV) strain Davis plaque formation by 50%; format: functional, cell-based; settings: Homo sapiens; outline: as §2
HEL [28] = assay: Tested for the inhibitory concentration required to reduce TK+ Varicella-Zoster virus (TK+VZV) strain YS plaque formation by 50%; format: functional, cell-based; settings: Homo sapiens; outline: as §2
E6SM [29] = assay: Tested for the minimum inhibitory concentration required to reduce herpes simplex virus type 2 (HSV-2) strain G induced cytopathogenicity by 50%; format: functional; settings: Homo sapiens; outline: as §1
E6SM [30] = assay: Tested for the minimum cytotoxic concentration required to cause a microscopically detectable alteration of normal cell morphology in human embryonic skin muscle (E6SM) fibroblast cell cultures; format: functional
Outline: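 Cytotoxicity in human embryonic skin-muscle (E6SM) fibroblasts seeded in 96-well trays, scored microscopically as altered normal cell morphology. Tested up to 400 µg/mL.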

HEL [31] = assay: Tested for the inhibitory concentration required to reduce thymidine kinase deficient Varicella-Zoster virus (TK-VZV) strain 07/1 plaque formation by 50%; format: functional, cell-based; settings: Homo sapiens; outline: as §2
E6SM [32] = assay: Tested for the minimum inhibitory concentration required to reduce thymidine kinase deficient herpes simplex virus type 1 (TK-HSV-1) strain B2006 induced cytopathogenicity by 50%; format: functional; settings: Homo sapiens; outline: as §1
E6SM [33] = assay: Tested for the minimum inhibitory concentration required to reduce vaccinia virus(VV) induced cytopathogenicity by 50%; format: functional; settings: Homo sapiens
E6SM [34] = assay: Tested for the minimum inhibitory concentration required to reduce herpes simplex virus type 1 (HSV-1) strain KOS induced cytopathogenicity by 50%; format: functional; settings: Homo sapiens; outline: as §1

Row | Compound | MIC (E6SM [1]) [µg/mL] | MIC (E6SM [2]) [µg/mL] | MIC (E6SM [3]) [µg/mL] | MCC (E6SM [4]) [µg/mL] | MIC (E6SM [5]) [µg/mL] | MIC (E6SM [7]) [µg/mL] | MIC (E6SM [8]) [µg/mL] | MIC (E6SM [9]) [µg/mL] | MIC (E6SM [10]) [µg/mL] | MIC (E6SM [11]) [µg/mL] | IC50 (HEL [12]) [µg/mL] | IC50 (HEL [13]) [µg/mL] | IC50 (HEL [16]) [µg/mL] | IC50 (HEL [17]) [µg/mL] | IC50 (HEL [18]) [µg/mL] | CC50 (HEL [19]) [µg/mL] | other results
1 | Nc1ncnc2c1ncn2C[C@@H](CO)OCP(=O)(O)O | 0.02 (≈ 0.066 µM) | > 400 | 0.2 (≈ 0.66 µM) | > 400 | 1 (≈ 3.3 µM) | 0.1 (≈ 0.33 µM) | 0.2 (≈ 0.66 µM) | 0.7 (≈ 2.31 µM) | 0.07 (≈ 0.231 µM) | 2 (≈ 6.6 µM) | – | – | – | – | – | – | MIC (E6SM [6]): 1 µg/mL (≈ 3.3 µM)
2 | Nc1nc(=O)n(C2COC(CO)C(O)C2)cc1F (stereo not given) | 2 (≈ 7.71 µM) | > 200 | 0.2 (≈ 0.771 µM) | > 400 | 0.07 (≈ 0.27 µM) | – | – | 0.2 (≈ 0.771 µM) | – | – | 3.5 (≈ 13.5 µM) | 0.5 (≈ 1.93 µM) | 5 (≈ 19.3 µM) | 0.9 (≈ 3.47 µM) | 7 (≈ 27 µM) | 2 (≈ 7.71 µM) | MIC (E6SM [14]): 2 µg/mL (≈ 7.71 µM); IC50 (HEL [15]): 2.9 µg/mL
3 | O=c1[nH]c(=O)n(C2COC(CO)C(O)C2)cc1F (stereo not given) | > 400 | – | > 400 | > 400 | > 400 | > 400 | > 400 | – | > 400 | > 400 | > 40 | > 40 | > 40 | > 40 | 40 (≈ 154 µM) | > 50 | IC50 (HEL [20]): 40 µg/mL (≈ 154 µM); MIC (E6SM [21]): 300 µg/mL (≈ 1150 µM)
4 | Nc1ncc2ncn(C3COC(CO)C(O)C3)c2n1 (stereo not given) | – | > 200 | – | – | – | – | – | – | – | – | – | – | – | – | – | – | IC50 (HEL [22]): 100 µg/mL (≈ 377 µM); CC50 (HEL [23]): 140 µg/mL (≈ 528 µM); IC50 (HEL [24]): > 50 µg/mL; MIC (E6SM [25]): 70 µg/mL (≈ 264 µM); IC50 (HEL [26]): 60 µg/mL (≈ 226 µM); IC50 (HEL [27]): > 50 µg/mL; IC50 (HEL [28]): 80 µg/mL (≈ 302 µM); MIC (E6SM [29]): 20 µg/mL (≈ 75.4 µM); MCC (E6SM [30]): > 400 µg/mL; IC50 (HEL [31]): 90 µg/mL (≈ 339 µM); MIC (E6SM [32]): 150 µg/mL (≈ 565 µM); MIC (E6SM [33]): > 200 µg/mL; MIC (E6SM [34]): 20 µg/mL (≈ 75.4 µM)
